Sequences and labels used below:
B1: tRNA (parent)
chain: GUUCCGUUGGCGUAAUGGUAACGCGUCUCCCUCCUAAGGAGAAGACUGCGGGUUCGAGUCCCGUACGGAACG

Variants at the floor of the assay were thinned out.

In this data set the parent is B1. The data set can be described thus: yeast fitness relative to wild type (ratio to wild type); higher = fitter; tRNA-Arg(CCU), competitive growth, 37 C, YPD. In a few lines:
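Gene amplicons from the start population and from each of six end populations were read by 100-nucleotide paired-end sequencing. Those end populations came from pooled Saccharomyces cerevisiae strains carrying tRNA-Arg(CCU) gene variants at the native locus, competed in YPD at 37°C for 24 hours. Fitness relative to wild type was worked out from changes in genotype frequencies. Genotypes needed ≥ 100 starting reads, and estimates < 0.5 were set to 0.5.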
C27U U47G: the yeast fitness came to 0.621.

For U28G G38C A43G U59C C60G, the yeast fitness is no more than 0.5.

As to U28A U32C, the yeast fitness was determined as 0.833.

For U28G G51C U64A C66U, the yeast fitness is no more than 0.5.

With U28C C49U G52A, the yeast fitness was determined as 0.619.

In the case of U28G C30G A40C A42U, the yeast fitness is no more than 0.5.

For U28A C34U, the yeast fitness is 0.553.

On to U28C U59C G67A, for which the yeast fitness came out at 0.532.

As for U28A A36G C66G, the yeast fitness was no more than 0.5.

For the variant U28C A42G A65G, the yeast fitness turned out to be 0.598.

Turning to U28C G48A C61G, the yeast fitness turned out to be 0.548.

For U28C C29G C33A G68C, the yeast fitness is no more than 0.5.

Consider C29A A36C G58A, for which the yeast fitness was no more than 0.5.

In the case of U28A A37U, the yeast fitness came to 0.73.

On to U28A G58U A65C, for which the yeast fitness is no more than 0.5.

In the case of U28G U32A G38C A43G, the yeast fitness came out at 0.551.

For U28A C49U U54G C62U, the yeast fitness is no more than 0.5.

In the case of U28C C30G, the yeast fitness stood at 0.667.

Regarding U28C C30U, the yeast fitness turned out to be 0.767.

U28A C29U A45C: the yeast fitness turned out to be 0.522.

Regarding U28A G44A G50A A57G G63A, the yeast fitness was no more than 0.5.

In the case of U28A A45C, the yeast fitness was 0.79.

Consider U28C C31A, for which the yeast fitness came out at 0.784.

With U28C C31G, the yeast fitness was 0.907.

Turning to C27U U59G G68C, the yeast fitness is 0.539.

Regarding U28G U32A, the yeast fitness amounted to 0.678.

On to U28C A40G G51C A65U, for which the yeast fitness came out at 0.545.

As to U28C C62U U64C, the yeast fitness was determined as 0.7.

With U28A C33U C55G A70U, the yeast fitness is no more than 0.5.

With U28A C46A C60U C66U, the yeast fitness is no more than 0.5.

Consider U28A G38A C55G, for which the yeast fitness was no more than 0.5.

Regarding U28C C29G A43U C49U U54G C66A, the yeast fitness is no more than 0.5.

Take U28A A36G A37G: the yeast fitness is no more than 0.5.

For U28A C49U C55G, the yeast fitness is no more than 0.5.

Regarding C27U U53A, the yeast fitness was determined as 0.628.

Consider U28C C55G C60A, for which the yeast fitness is no more than 0.5.

Turning to U28C C60U, the yeast fitness came to 0.73.

U28C U47C A70G: the yeast fitness is 0.743.

As to U28C G48A, the yeast fitness worked out at 0.866.

As for U28A C31U C34U, the yeast fitness is no more than 0.5.

As for U28G G50U C60G, the yeast fitness is no more than 0.5.

As for U28G G67A, the yeast fitness turned out to be 0.69.

In the case of U28A A40U A69U, the yeast fitness worked out at 0.769.

With U28A C62U, the yeast fitness worked out at 0.86.

With U28A U32G A65U, the yeast fitness is no more than 0.5.

For the variant U28A C29G A57C G67A, the yeast fitness is no more than 0.5.

Turning to U28C C46U, the yeast fitness is 0.911.

On to U28C A45G C66U, for which the yeast fitness is 0.72.

Regarding U28A C29U A37G G52C, the yeast fitness is no more than 0.5.

In the case of U28G C62U C66G, the yeast fitness is 0.568.

For U28G C31G U59A C61G, the yeast fitness was no more than 0.5.

Take U28C G48C U53C: the yeast fitness amounted to 0.553.

As to U28A G68C, the yeast fitness is 0.707.

Consider U28A G68U, for which the yeast fitness turned out to be 0.762.

As for U28A G52A, the yeast fitness was 0.705.

Regarding U28C A37C A40U G50A C60G, the yeast fitness was no more than 0.5.

U28A C61A: the yeast fitness was 0.612.

Regarding U28A C49U, the yeast fitness stood at 0.804.

Regarding U28A C49G, the yeast fitness was 0.818.

As for U28A C49A, the yeast fitness is 0.644.

For the variant U28G A37G G50C, the yeast fitness is 0.528.

For the variant U28A A57C C66G, the yeast fitness is no more than 0.5.

Take U28C A42U: the yeast fitness was 0.816.

As for U28C C55U C66G, the yeast fitness was no more than 0.5.

For the variant U28C U54C, the yeast fitness turned out to be 0.909.

U28C C30U U59C: the yeast fitness is no more than 0.5.

For U28A C46G G56A, the yeast fitness was determined as 0.676.

U28A C60U: the yeast fitness is 0.64.

Turning to C29A A36C G68A, the yeast fitness is no more than 0.5.

Regarding U28A A42G A57G, the yeast fitness was no more than 0.5.

In the case of U28G C31U G68A, the yeast fitness is no more than 0.5.

As to C29A A36C G52C, the yeast fitness stood at 0.545.

As to C29A A37C A42C G50A, the yeast fitness was no more than 0.5.

As for U28A C30U A40G U54G, the yeast fitness is no more than 0.5.

With C29A A36C C55U C61A, the yeast fitness was no more than 0.5.

Consider U28A G38A, for which the yeast fitness turned out to be 0.772.

For the variant U28A G38C, the yeast fitness came out at 0.541.

Consider U28C A40C C66G, for which the yeast fitness turned out to be 0.733.

On to U28A G52A U54A, for which the yeast fitness is no more than 0.5.

Consider U28C C29U G63C A65U, for which the yeast fitness is no more than 0.5.

In the case of U28A U59A, the yeast fitness came out at 0.633.

Consider U28A U59C, for which the yeast fitness stood at 0.647.

As to U28C G52A A69U, the yeast fitness was 0.592.

Consider U28G C31U, for which the yeast fitness worked out at 0.544.

As to U28G C31G, the yeast fitness worked out at 0.629.

In the case of U28A C31G U35A U47A U54A, the yeast fitness is no more than 0.5.

Regarding U28C G58U A65G G67A, the yeast fitness was no more than 0.5.

With U28C G67A, the yeast fitness came out at 0.652.

For U28C G52C U64A, the yeast fitness is no more than 0.5.

Consider U28G A36U C46U C61U, for which the yeast fitness is no more than 0.5.

Consider U28C U35C, for which the yeast fitness was 0.751.

As for U28C A42C U54G, the yeast fitness was no more than 0.5.

For U28C A37C, the yeast fitness was 0.786.

Turning to U28C A37G, the yeast fitness turned out to be 0.724.

For C29A A37U, the yeast fitness was no more than 0.5.

On to U28A A45C A65C, for which the yeast fitness was no more than 0.5.

As to U28A A40G G51C U54A G58C, the yeast fitness was 0.582.

Turning to U28A C34G G39C A57G C66U, the yeast fitness was no more than 0.5.

For the variant U28A A37G G41C, the yeast fitness is no more than 0.5.

Take U28G C34G A36G G44C C61G: the yeast fitness is no more than 0.5.

Consider U28C A43U G48C C60G, for which the yeast fitness was no more than 0.5.

With U28A C31G U35C C60U C61U, the yeast fitness is no more than 0.5.

On to U28A C55G C66U, for which the yeast fitness is no more than 0.5.

On to C27U U54C G67C, for which the yeast fitness stood at 0.54.

As for U28C C30U A45C G58A G67U, the yeast fitness was no more than 0.5.

U28G G38A A40G G56A: the yeast fitness stood at 0.626.

Consider U28G C29G, for which the yeast fitness is 0.608.

Consider U28G C29A, for which the yeast fitness is no more than 0.5.

For the variant U28A G44C, the yeast fitness came to 0.813.

With U28G G41C G56A, the yeast fitness amounted to 0.562.

As to U28C A37C A40U G63A A70C, the yeast fitness was no more than 0.5.

Regarding U28C A36G G41A A42C, the yeast fitness was no more than 0.5.

Take U28G C29A G41C A43U U47C C66G: the yeast fitness is no more than 0.5.

For the variant U28A A40C C66U, the yeast fitness was 0.658.

As to U28G C34U A45U, the yeast fitness turned out to be 0.52.

Regarding U28C C66G, the yeast fitness came out at 0.72.

Regarding U28C C66U, the yeast fitness was 0.907.

For the variant U28G A57U A70U, the yeast fitness amounted to 0.721.

Take U28C A36G: the yeast fitness worked out at 0.989.

Regarding U28C G41A G52U, the yeast fitness is no more than 0.5.

As for U28G A40U A69C, the yeast fitness was found to be 0.629.

Regarding U28A C34U G52A, the yeast fitness was no more than 0.5.

For the variant U28G A36G A45G, the yeast fitness was 0.718.

Regarding U28A C30A G67U, the yeast fitness was determined as 0.642.

For the variant U28C C46U G51C A70C, the yeast fitness was no more than 0.5.

Consider U28C G63C U64A C66G, for which the yeast fitness was no more than 0.5.

On to U28G A42U, for which the yeast fitness came to 0.71.

In the case of U28A G67A, the yeast fitness came to 0.628.

As to U28G G50C A57U C62A, the yeast fitness worked out at 0.619.

Take U28A A57G: the yeast fitness stood at 0.688.

On to U28A A36U G52A, for which the yeast fitness worked out at 0.777.

For U28A G56A, the yeast fitness amounted to 0.796.

Turning to U28A G39C, the yeast fitness amounted to 0.552.

Regarding U28A C49A A65C, the yeast fitness amounted to 0.528.

For C27U U59C A69U, the yeast fitness came to 0.795.

For U28A A65C, the yeast fitness worked out at 0.675.

With U28A G52A A57U C60U A65G G68A, the yeast fitness came out at 0.59.

Turning to U28C U47A C61G G67C, the yeast fitness is no more than 0.5.

As for C27U U54A, the yeast fitness stood at 0.543.

As to U28C C31U A36G G63C, the yeast fitness is no more than 0.5.

Regarding U28A A40U C62A, the yeast fitness was found to be 0.943.

As for C29A A37G A57G G67C A69U, the yeast fitness was no more than 0.5.

With U28A U47G, the yeast fitness was 0.535.

Regarding U28A U47C, the yeast fitness is 0.858.

For U28C C31A G41A G58C C66U, the yeast fitness is no more than 0.5.

With U28A A45C C49A G50A, the yeast fitness is no more than 0.5.

As for U28A C33A G51C A57C, the yeast fitness is no more than 0.5.

For C29A A36U C61U G67A G68U, the yeast fitness was no more than 0.5.

Turning to U28A C30U C66U, the yeast fitness is no more than 0.5.

For the variant U28A C29G G44C A65U, the yeast fitness turned out to be 0.935.

For U28C C30G A45C C49U, the yeast fitness is no more than 0.5.

On to U28C A69U, for which the yeast fitness stood at 0.893.

Take U28C C30A C49U: the yeast fitness was no more than 0.5.

Turning to U28C C31U G51A G63C, the yeast fitness is no more than 0.5.

As for U28A A57G C60A, the yeast fitness is 0.569.

Take U28A G51C C55G A57C U64A G67C: the yeast fitness was no more than 0.5.

As for U28C C31U A36C G41C U47A, the yeast fitness was no more than 0.5.

Consider U28G C29A G56A, for which the yeast fitness was no more than 0.5.

With U28A A70U, the yeast fitness amounted to 0.738.

For U28C A43C G44C C61A, the yeast fitness stood at 0.548.

For the variant U28C A45G, the yeast fitness came to 0.948.

Turning to U28C A45U A70U, the yeast fitness was found to be 0.773.

For U28C G41C G63A, the yeast fitness was no more than 0.5.

As to U28A C34A A40G C66A, the yeast fitness is no more than 0.5.

For U28A G50C, the yeast fitness turned out to be 0.609.

For the variant U28A U32A C55G, the yeast fitness was no more than 0.5.

As for U28C A43C G44C, the yeast fitness was no more than 0.5.
